The values that follow come from ChEMBL document CHEMBL1152610, “3- and 6-Substituted 2-amino-4,5,6,7-tetrahydrothieno[2,3-c]pyridines as A1 adenosine receptor allosteric modulators and antagonists” (Bioorg Med Chem, 2009).

Calls of active or inactive are those of the source. No cut-off for these calls is given here. A value given as a limit tells only on which side of the number the result lay.

Experiment [1] addresses T1, Adenosine receptor A1 (Homo sapiens) (UniProt P30542).
T1 sequence (whole entry): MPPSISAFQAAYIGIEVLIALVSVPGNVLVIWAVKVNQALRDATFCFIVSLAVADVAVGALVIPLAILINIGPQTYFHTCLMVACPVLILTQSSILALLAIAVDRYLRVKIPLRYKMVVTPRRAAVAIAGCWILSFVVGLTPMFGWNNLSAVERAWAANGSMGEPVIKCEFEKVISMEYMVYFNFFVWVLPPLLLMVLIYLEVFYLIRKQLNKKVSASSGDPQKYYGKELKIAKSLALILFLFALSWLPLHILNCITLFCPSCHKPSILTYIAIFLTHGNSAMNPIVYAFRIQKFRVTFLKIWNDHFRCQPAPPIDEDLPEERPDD
Nature of the experiment: Agonist activity at human adenosine A1 receptor expressed in CHOk1 cells assessed as potentiation of R-PIA-induced ERK1/2 phosphorylation at 3 uM. The class given is functional, cell-based. In a few lines:
(§1)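 FlpIn-CHO cells stably expressing human A1AR were seeded at 50,000/well and kept in serum-free DMEM/20 mM HEPES for at least 4 h. They were pretreated for 30 min with 1 U/mL adenosine deaminase, then for 30 min at 37 °C with compound at 3 or 10 μM.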

For experiment [2], the target named is T2, Adenosine receptor A1 (Homo sapiens, UniProt P30542).
T2 sequence (P30542 whole entry): T1 sequence (whole entry)
Nature of the experiment: Allosteric modulatory activity at human adenosine A1 receptor expressed in CHOk1 cells assessed as drug level causing half maximal allosteric effect on [125I]-ABA dissociation from receptor-G protein ternary complex by dissociation kinetic binding assay. Format: cell-based.

Experiment [3] has as its target T1, Adenosine receptor A1 (Homo sapiens). In words: Agonist activity at human adenosine A1 receptor expressed in CHOk1 cells assessed as induction of ERK1/2 phosphorylation at 10 uM relative to R-PIA. The class given is functional, cell-based. The method in brief:
as §1

The target is the same in experiment [4]. Nature of the experiment: Allosteric modulatory activity at human adenosine A1 receptor expressed in CHOk1 cells assessed as [125I]-ABA-receptor-G protein ternary complex remaining after 10 mins of radioligand dissociation at 50 uM by dissociation kinetic binding assay. Format: cell-based. The method in brief: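 Membranes (10 μg) from CHO-K1 cells stably expressing human A1AR were equilibrated for 90 min at room temperature with 0.5 nM [125I]-ABA in 10 mM HEPES pH 7.2, 0.5 mM MgCl2 and 1 U/mL adenosine deaminase. Modulator (0.1–50 μM final) was added for 30 min. Dissociation was started with 100 μM orthosteric antagonist plus 25 μM GTPγS for 10 min, then samples were filtered and counted. K-score is the % specific binding remaining; EC50 comes from a variable-slope sigmoidal fit.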

The target is the same in experiment [5]. In words: Agonist activity at human adenosine A1 receptor expressed in CHOk1 cells assessed as potentiation of R-PIA-induced ERK1/2 phosphorylation at 10 uM. The class given is functional, cell-based. In a few lines: as §1
Experiment [6] concerns the target T2, Adenosine receptor A1. In words: Antagonist activity at human adenosine A1 receptor expressed in CHOk1 cells assessed as inhibition of R-PIA-induced ERK1/2 phosphorylation. The class given is functional, cell-based. As to conditions: read-out: pA2 (converted). In a few lines:
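Human A1AR FlpIn-CHO cells were serum-starved and pretreated for 30 min with 1 U/mL adenosine deaminase. Modulator (0.3, 1, 3, 10 or 30 μM) or none was then added for 30 min at 37 °C. Full R-PIA concentration–response curves followed, with 5 min stimulation. ERK1/2 phosphorylation was measured by AlphaScreen SureFire and normalized to the 6 min 3% FBS response.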

As for `Nc1sc2c(c1C(=O)NCc1ccccc1)CCN(Cc1ccccc1)C2`, the outcome in experiment [1], in experiment [3] and in experiment [5] was inactive. For the same compound, the EC50 in experiment [2] came out at 13.1 µM. The Activity in experiment [4] worked out at 37.6%.
Turning to `CCOC(=O)c1c(N)sc2c1CCN(C(=O)OC(C)(C)C)C2`, the outcome in experiment [1], in experiment [3] and in experiment [5] was inactive. Besides, the Kb in experiment [6] was 0.832 µM. Also, in experiment [2], the EC50 amounted to 13.2 µM. Further, the Activity in experiment [4] came to 32.8%.
Consider `CN1CCc2c(sc(N)c2C(=O)O)C1`, for which the outcome in experiment [1], in experiment [3] and in experiment [5] was inactive. The EC50 in experiment [2] amounted to 11.6 µM. The Activity in experiment [4] was found to be 77.1%.
For `CN1CCc2c(sc(N)c2C(=O)NN)C1`, the outcome in experiment [1], in experiment [3] and in experiment [5] was inactive. Besides, the EC50 in experiment [2] was determined as 4.4 µM. For the same compound, the Activity in experiment [4] stood at 85.7%.
As to `CN1CCc2c(sc(N)c2C(=O)NCc2ccccc2)C1`, the result in experiment [1], in experiment [3] and in experiment [5] was inactive. In addition, in experiment [2], the EC50 came to 12 µM. Besides, the Activity in experiment [4] was found to be 87.2%.
On to `CN1CCc2c(sc(N)c2C(N)=O)C1`, for which the result in experiment [1], in experiment [3] and in experiment [5] was inactive. Besides, the EC50 in experiment [2] is > 20 µM. In experiment [4], the Activity was 19.8%.
For the compound `CCOC(=O)c1c(N)sc2c1CCN(Cc1ccccc1)C2` [TINORIDINE], the result in experiment [1], in experiment [3] and in experiment [5] was inactive. Further, in experiment [2], the EC50 was 10.3 µM. In addition, the Activity in experiment [4] turned out to be 44.9%.
For `CCOC(=O)c1c(N)sc2c1CCN(C(=O)[C@H](Cc1ccccc1)NC(=O)OC(C)(C)C)C2`, the result in experiment [1], in experiment [3] and in experiment [5] was inactive. Moreover, the Kb in experiment [6] was 0.372 µM. Besides, the EC50 in experiment [2] is 7.2 µM. In addition, the Activity in experiment [4] worked out at 82.5%.
Turning to `CCOC(=O)c1c(N)sc2c1CCN(C)C2`, the outcome in experiment [1], in experiment [3] and in experiment [5] was inactive. Besides, the EC50 in experiment [2] is > 20 µM. Moreover, in experiment [4], the Activity came to 14.9%.
In the case of `CCOC(=O)c1c(N)sc2c1CCN(C(=O)[C@H](CSC(c1ccccc1)(c1ccccc1)c1ccccc1)NC(=O)OC(C)(C)C)C2`, the outcome in experiment [1], in experiment [3] and in experiment [5] was inactive. In experiment [2], the EC50 is 7.9 µM. In experiment [4], the Activity came to 93.2%.
`Nc1sc2c(c1C(=O)NNc1ccccc1)CCN(Cc1ccccc1)C2`: the outcome in experiment [1], in experiment [3] and in experiment [5] was inactive. Besides, in experiment [2], the EC50 was found to be 7.8 µM. Further, the Activity in experiment [4] was 55.4%.
In the case of `NC(=O)c1c(N)sc2c1CCN(Cc1ccccc1)C2`, the outcome in experiment [1], in experiment [3] and in experiment [5] was inactive. The concentration giving a half-maximal response (EC50) in experiment [2] is > 20 µM. The Activity in experiment [4] was 19.1%.
On to `CCOC(=O)c1c(N)sc2c1CCN(C(=O)[C@@H](Cc1ccc(Cl)cc1)N(C)C(=O)OC(C)(C)C)C2`, for which the outcome in experiment [1], in experiment [3] and in experiment [5] was inactive. The Kb in experiment [6] was 1.82 µM. Besides, the EC50 in experiment [2] is 9.1 µM. In experiment [4], the Activity amounted to 92.9%.
Take `Nc1sc2c(c1C(=O)c1ccc(Cl)cc1)CCN(Cc1ccccc1)C2`: the outcome in experiment [1] and in experiment [5] was Active. For the same compound, the EC50 in experiment [2] was > 20 µM. Moreover, in experiment [4], the Activity was 32.6%.
For the compound `Nc1sc2c(c1C(=O)NCc1cccc(Cl)c1)CCN(Cc1ccccc1)C2`, the outcome in experiment [1], in experiment [3] and in experiment [5] was inactive. In addition, the EC50 in experiment [2] is > 20 µM. Further, the Activity in experiment [4] amounted to 36%.
Consider `CN1CCc2c(sc(N)c2C#N)C1`, for which the outcome in experiment [1], in experiment [3] and in experiment [5] was inactive. For the same compound, the 50% effective concentration (EC50) in experiment [2] is > 20 µM. Further, the Activity in experiment [4] turned out to be 14.8%.
As for `CN1CCc2c(sc(N)c2C(=O)NNc2ccccc2)C1`, the outcome in experiment [1], in experiment [3] and in experiment [5] was inactive. In addition, in experiment [2], the EC50 came to 11.5 µM. Moreover, the Activity in experiment [4] came to 83.1%.
As for `Nc1sc2c(c1C(=O)O)CCN(Cc1ccccc1)C2`, the outcome in experiment [1], in experiment [3] and in experiment [5] was inactive. Further, the EC50 in experiment [2] was 8 µM. Moreover, the Activity in experiment [4] was found to be 68.3%.
Consider `CN1CCc2c(sc(N)c2C(=O)NCc2cccc(Cl)c2)C1`, for which the result in experiment [1], in experiment [3] and in experiment [5] was inactive. In addition, the EC50 in experiment [2] came to 13.2 µM. Further, the Activity in experiment [4] was found to be 88%.
As to `Nc1sc2c(c1C(=O)NCc1cccc(C(F)(F)F)c1)CCN(Cc1ccccc1)C2`, the outcome in experiment [1], in experiment [3] and in experiment [5] was inactive. Further, in experiment [2], the EC50 is 15.5 µM. The Activity in experiment [4] is 46.9%.
For `N#Cc1c(N)sc2c1CCN(Cc1ccccc1)C2`, the outcome in experiment [1], in experiment [3] and in experiment [5] was inactive. In addition, the EC50 in experiment [2] stood at 15.2 µM. For the same compound, the Activity in experiment [4] is 52%.
Consider `CCOC(=O)c1c(N)sc2c1CCNC2`, for which the result in experiment [1], in experiment [3] and in experiment [5] was inactive. Besides, in experiment [2], the EC50 is 11.7 µM. Further, the Activity in experiment [4] was 58.5%.
With `CC(C)(C)OC(=O)N1CCc2c(sc(N)c2C(=O)O)C1`, the outcome in experiment [1], in experiment [3] and in experiment [5] was inactive. The EC50 in experiment [2] was determined as 12.1 µM. Further, in experiment [4], the Activity stood at 66.1%.
Consider `CC(C)(C)OC(=O)N1CCc2c(sc(N)c2C#N)C1`, for which the result in experiment [1], in experiment [3] and in experiment [5] was inactive. The EC50 in experiment [2] was > 20 µM. In experiment [4], the Activity was determined as 22.9%.
In the case of `NNC(=O)c1c(N)sc2c1CCN(Cc1ccccc1)C2`, the outcome in experiment [1], in experiment [3] and in experiment [5] was inactive. For the same compound, the EC50 in experiment [2] came to 8.9 µM. Besides, in experiment [4], the Activity stood at 82.9%.
